High-throughput results as filed in PubChem.
Pemphigus Ab inh: human desmoglein-3 autoantibody binding inhibition; P32926; hit rate 0.48% among 310,000; DSG3-coupled beads, scFv-anti-DSG3-GFP binding, flow cytometry; active compounds read low; binding (percent of control), % at 10 µM;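 active means binding more than 3 SD below its plate's average and above zero; inconclusive means below that plate limit but binding exactly zero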;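 further: hits lower antibody fragment binding to DSG3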
SENP1 FRET inh: inhibitors of human SENP1 SUMO protease catalytic domain. recombinant SENP1 catalytic domain, CyPet-SUMO1-YPet FRET cleavage. inhibition, % at 10 µM. hit rate 0.21% among 360,000. AID 624204;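 active means inhibition at least 30% at 10 µM, raw YFP signal under a set limit, fluorescence ratio 0.5 to 1.5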
Target sequence (Q9P0U3 419-644 limits assumed): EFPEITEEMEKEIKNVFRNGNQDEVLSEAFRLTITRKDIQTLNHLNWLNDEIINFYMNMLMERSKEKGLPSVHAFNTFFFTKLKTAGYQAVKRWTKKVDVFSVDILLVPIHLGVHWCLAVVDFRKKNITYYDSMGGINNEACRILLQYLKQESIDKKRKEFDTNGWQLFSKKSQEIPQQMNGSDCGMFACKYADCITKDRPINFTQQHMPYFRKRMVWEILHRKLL
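Test system: hSENP1 catalytic domain, recombinant; Amount: 20 pM final SENP1 enzyme; Medium: Tris pH 8 buffer plus EDTA, NaCl, BME, BSA, NP40, catalase; Schedule: 50 min enzyme reaction, room temperature, light-protected; Technique: FRET fluorescence in CFP and YFP emission channels; Controls: no-enzyme wells low, DMSO-plus-enzyme wells high control.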
Myeloid diff 2: promotes myeloid progenitor differentiation; ER-HoxA9 myeloid progenitors, lysozyme-GFP differentiation, flow cytometry; calls only at 10 µM; hit rate 1% among 360,000; AID 624256;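 active means normalized GFP-positive differentiation at or above the plate's own cutoff, the solvent-only control mean plus 3 SD; inconclusive means no clear call, values can overlap the other calls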;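 further: cells exposed to compound for four days before flow analysis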
HNF4A DNA FP: change in binding of human HNF4 alpha to DNA; P41235; HNF4a-FITC DNA binding, fluorescence polarization, 1 h; activity change, % at 10 µM; hit rate 0.3% among 360,000; AID 1224865; in the data active means activity change above about 30%, passing the limit was not always enough
Cardio protect: modulators protecting cardiomyocytes from myocardial damage | H9c2 cardiomyocytes, H2O2 injury protection, ATPLite, 2 h | protection from H2O2 cell death, % at 20 µM | hit rate 0.63% among 360,000;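 active means compounds giving at least 50% protection of heart cells from peroxide-induced death in the single-dose screen, raw or plate-pattern-corrected value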
Exocytosis inh: lytic granule exocytosis inhibition. inhibition, % at 10 µM. hit rate 0.66% among 360,000. AID 651702. TALL-104 LAMP-1 surface exposure, flow cytometry; cells stimulated with thapsigargin and PMA;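 active means inhibition above about 55%, limit read from the data; inconclusive means no clear call, values can overlap the other calls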
A number is an active result; . = inactive; ? = inconclusive; / = no result shown; + = active, no number. This is a sample that favours compounds with a hit; in the whole collection about 3% have one here.

SMILES | Pemphigus Ab inh | SENP1 FRET inh | Myeloid diff 2 | HNF4A DNA FP | Cardio protect | Exocytosis inh
CCc1cc(C(=O)N/N=C/c2ccc(O)cc2O)c2ccccc2n1 | . | . | ? | . | 53 | .
COc1ccc(/C=N/NC(=O)CCSc2nc3ccccc3s2)cc1OC | . | . | . | . | . | .
COc1cccc(C2/C(=C(\O)c3ccc4c(c3)OCCO4)C(=O)C(=O)N2CCCN2CCOCC2)c1OC (centres undefined) | . | . | . | . | . | .
Nc1ccc2ncccc2c1N | . | . | + | . | . | .
O=[N+]([O-])c1ccc(O)c(/C=N\N=C2c3ccccc3-c3ccccc32)c1 | . | 58 | . | . | . | .
O=C(Cn1ccc([N+](=O)[O-])n1)NCc1cccnc1 | . | . | . | . | . | .
COC(=O)c1c(NC(=O)CC2Nc3ccccc3NC2=O)sc(C)c1C (centres undefined) | . | . | . | 45 | . | .
CCN(CC)CC1CN(N=Cc2ccc([N+](=O)[O-])o2)C(=O)O1 (centres undefined) | . | . | . | . | . | .
C/C(=N\NC(=O)c1nnn(-c2nonc2N)c1CSc1ccc(C)cc1)c1cccnc1 | . | . | . | . | 55 | .
Cc1ccc(NC(=O)CCNC(=O)c2ccc([N+](=O)[O-])cc2)cc1C | . | . | + | . | . | .
Cc1ccc(S(=O)(=O)NCc2ccncc2)cc1C | . | . | . | . | . | .
Cc1cc(C)c(OCC(=O)Nc2nc(-c3ccccn3)cs2)c(C)c1 | . | . | . | . | 63 | .
N#Cc1cc2nc(O)c(O)nc2cc1[N+](=O)[O-] | . | . | . | . | . | .
COc1ccc(C(C(=O)NC2CCCCC2)N(Cc2cccs2)C(=O)Cc2c[nH]c3ccccc23)cc1 (centres undefined) | 30 | . | . | . | . | .
COc1cc(OC)c2ccc(=O)oc2c1C(CC(=O)N1CCN(c2ccccc2)CC1)c1ccc2c(c1)OCO2 (centres undefined) | . | . | . | . | 70 | .
CN(C)C(=O)OCC1COc2ccccc2O1 (centres undefined) | . | . | . | . | . | .
CCCN1C(=O)/C(=c2\sc3nc(=O)c(Cc4ccc(C)cc4)nn3c2=O)c2ccccc21 | 67.7 | . | / | . | . | .
C#CC[N+](C)(C)CC#Cc1ccc(Cl)cc1 | . | . | . | . | . | .
N#Cc1c(N)n(-c2ccc(N)cc2)c2nc3ccccc3nc12 | / | . | . | . | . | .
O=C(N/N=C/c1ccc(O)cc1O)/C(=C/c1ccccc1)CCO | . | . | . | . | 57 | .
O=C1Nc2ccccc2/C1=N\N=C\C1=C(N2CCOCC2)C(=C\c2ccccc2)/CC1 | 80 | . | ? | . | . | .
CC(=O)N1CCc2cc(S(=O)(=O)CCC(=O)Nc3ccccc3F)ccc21 | . | . | + | . | . | .
CCCCN(CCCC)C(=O)c1cc(Cl)ccc1[N+](=O)[O-] | -27 | . | . | . | . | .
COC(=O)c1[nH]c2cc(OC)c(OC)cc2c1/C=N/Nc1ccccc1 | . | . | . | . | 75 | .
COc1cccc(NC(=O)CN(C)C(=O)Cc2n[nH]c(=O)c3ccccc23)c1 | . | . | . | . | 79 | .
SMILES | Pemphigus Ab inh | SENP1 FRET inh | Myeloid diff 2 | HNF4A DNA FP | Cardio protect | Exocytosis inh
CN(C)c1ccc(/C=N/NC(=O)c2ccc3c(c2)OCCO3)cc1 | . | . | . | . | . | .
COc1ccc2cc(C#N)c(SCC(=O)N3CC(=O)Nc4ccccc43)nc2c1 | 69 | . | . | . | . | .
Cc1ccc2nsnc2c1S(=O)(=O)N(Cc1ccco1)Cc1cc2cccc(C)c2[nH]c1=O | . | . | ? | . | 73 | .
CCCCn1nc2cc(C(=O)NCC34CC5CC(CC(C5)C3)C4)ccc2c1OCC | . | . | + | . | . | .
CCOc1ccc(C2NC(=O)C(C#N)=C(S)N2c2ccc(C)cc2)cc1OC (centres undefined) | . | . | . | 31 | . | .
O=C(O)c1ccccc1C(=O)Nc1ccc(Oc2ccc3ccccc3c2)cc1 | . | . | + | . | . | .
O=C(CNC1CC1)Nc1cc(C(F)(F)F)ccc1Cl | . | . | . | . | . | .
CC(=O)O[C@H]1CC(=O)OC(C)(C)C2CC(=O)[C@]3(C)C(CC[C@@](C)([C@@H](O[C@@H]4O[C@H](CO)[C@@H](O)[C@H](O)[C@H]4O)c4ccoc4)[C@@]34O[C@@H]4C(=O)O)[C@]21C (some centres undefined) | . | . | . | . | . | .
COc1ccc(C(=O)Nc2ccc(C(=O)N3CCCCC3C)cc2)c(OC)c1OC (centres undefined) | . | . | . | . | . | .
CN(C)c1ccc(/C=C2/C=C(c3ccc4c(c3)CCCC4)OC2=O)cc1 | . | . | . | 45 | . | .
O=C(O)Cc1ccc(NC(=O)COc2ccc3ccccc3c2)cc1 | . | . | . | . | . | .
COc1cc(/C=C2\SC(c3ccc(C)cc3)=NC2=O)ccc1O | . | . | . | 78 | . | .
Nc1cc2c(cc1Br)[nH]c(=O)c1ccccc12 | . | . | . | . | . | .
COc1ccccc1C1CC(c2ccccc2)=NN1S(=O)(=O)c1ccccc1 (centres undefined) | . | . | . | . | . | .
Cc1cccc2cc(C#N)c(SCC(=O)N3CC(=O)Nc4ccccc43)nc12 | . | . | ? | . | . | .
Oc1ccc(Cl)cc1/C=N/c1nccs1 | . | . | . | . | . | .
CCOc1ccc2nc(N3C(=O)/C(=C/c4ccccc4)NC3=S)sc2c1 | . | . | . | . | . | .
O=C(O)C1CSC(c2ccncc2)N1 (centres undefined) | . | 65 | . | . | . | .
O=C1C(=O)c2cccnc2-c2ncccc21 | / | 29 | ? | . | . | 105
C=CCN1C(=O)[C@@H]2Cc3c([nH]c4ccccc34)C(c3ccc(O)cc3)N2C1=S (some centres undefined) | . | . | + | 46 | . | .
O=C(Nc1ccccc1)c1ccccc1OCc1ccc(S(=O)(=O)N2CCOCC2)cc1 | 67.2 | . | . | . | . | .
Cc1ccc(N=Cc2cc(Cl)cc(Cl)c2O)nc1 | / | . | . | . | 65 | .
O=C(O)c1ccccc1Oc1ccc(Oc2ccccc2)cc1 | . | . | . | . | . | .
Cc1ccc(N2CCN(S(=O)(=O)c3ccc(C)cc3)CC2)cc1 | . | . | . | . | . | .
Cc1nc2ccccn2c1C(=O)N=Nc1c(O)n(CCC(C)C)c2ccccc12 | . | . | / | . | . | 71
CCc1ccc(NC2CC(=O)N(CCc3ccc(OC)c(OC)c3)C2=O)cc1 (centres undefined) | . | . | . | . | . | .
Cc1cc(/C=C2/C(=O)N(C)C(=S)N2C)c(C)n1C1CC1 | . | . | + | . | . | .
CCN(CC)S(=O)(=O)c1cc(NC(=O)C(C)N2CCc3ccccc32)ccc1C (centres undefined) | . | . | + | . | . | .
CC(C)(C)c1ccc(S(=O)(=O)NCCc2ccncc2)cc1 | / | . | . | . | . | .
CNc1nc2cc([N+](=O)[O-])c([N+](=O)[O-])cc2nc1NC | . | 43 | ? | . | . | .
